Laboratory results taken from ChEMBL document CHEMBL3046214, “Friedelane triterpenes from Celastrus vulcanicola as photosynthetic inhibitors” (J Agric Food Chem, 2010).
Activity calls are given as the source filed them. The rule behind the calls is not given here.

Experiments:
[1] = tested on: Lolium perenne; assay: Inhibition of photosynthetic efficiency in Lolium perenne (perennial ryegrass) at 100 uM measured 24 hr post compound application; type: functional
How it was run: (§1)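 Greenhouse L. perenne sprayed 18 days after emergence (20 mM DMSO stock diluted into 0.05% Tween-20; vehicle-sprayed controls). Leaves dark-adapted 15 min, then excited with 3000 μmol photons m-2 s-1 red light (650 nm) from three LEDs. OJIP transients recorded at room temperature with a Handy PEA. PI(abs) and other parameters are shown on radar plots normalized to control.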

[2] = molecular target: Photosystem II protein D1 (Spinacia oleracea) (UniProt P69560); assay: Inhibition of uncoupled photosystem II electron transport and partial reactions in Spinacia oleracea (spinach) leaves assessed as electron transport rate from water to DCBQ at 100 uM measured per mg of chlorophyll relative to untreated control; set-up: scale not given: the % may be the effect or the level left
How it was run: (§2)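 Uncoupled PSII water-to-DCBQ rate: 3 mL of 100 mM sorbitol, 10 mM KCl, 5 mM MgCl2, 0.5 mM KCN, 15 mM tricine-KOH pH 8.0, with 100 μM DCBQ, 1 μM DBMIB, 6 mM NH4Cl and chloroplasts at 20 μg Chl/mL, illuminated 1 min. Rates are in μequiv e-/h mg Chl, percent of control, three replicates.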

[3] = molecular target: Photosystem II protein D1 (Spinacia oleracea) (UniProt P69560); assay: Inhibition of uncoupled photosystem II electron transport and partial reactions in Spinacia oleracea (spinach) leaves assessed as electron transport rate from water to DCPIP at 200 uM measured per mg of chlorophyll relative to untreated control; set-up: scale not given: the % may be the effect or the level left
[4] = tested on: Spinacia oleracea; assay: Inhibition of basal electron transport from water to MV in Spinacia oleracea (spinach) leaves chloroplasts up to 300 uM using Clark type electrode system based method; type: functional, organism-based
[5] = tested on: Spinacia oleracea; assay: Inhibition of phosphorylating noncyclic electron transport from water to MV in Spinacia oleracea (spinach) leaves chloroplasts up to 300 uM using Clark type electrode system based method; type: functional
How it was run: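 Clark-electrode measurement of water-to-MV electron flow in the basal medium (sorbitol, KCl, MgCl2, 0.5 mM KCN, 50 μM MV, 15 mM tricine-KOH pH 8.0; 20 μg Chl/mL; 1 min light), with 1 mM ADP and 3 mM KH2PO4 added.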

[6] = tested on: Spinacia oleracea; assay: Inhibition of photophosphorylation in Spinacia oleracea (spinach) leaves chloroplasts by titrimetry; type: functional; details: read-out: I50
How it was run: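 Intact spinach chloroplasts (20 μg Chl/mL) were osmotically broken in 3 mL of weakly buffered medium: 100 mM sorbitol, 10 mM KCl, 5 mM MgCl2, 0.5 mM KCN, 1 mM tricine-KOH pH 8.0, 50 μM MV and 1 mM ADP. ATP synthesis was taken from the medium alkalization rate in the linear part of illumination, calibrated by HCl back-titration, as μmol ATP (mg Chl)-1 h-1. I50 was obtained from concentration-activity plots; three replicates.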

[7] = molecular target: Photosystem II protein D1 (Spinacia oleracea) (UniProt P69560); assay: Inhibition of uncoupled photosystem II electron transport and partial reactions in Spinacia oleracea (spinach) leaves assessed as electron transport rate from water to SiMo at 100 uM measured per mg of chlorophyll relative to untreated control; set-up: scale not given: the % may be the effect or the level left
How it was run: (§3)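 Uncoupled partial PSII reaction from water to silicomolybdate, run in the PSII medium (sorbitol, KCl, MgCl2, KCN, 15 mM tricine-KOH pH 8.0, 6 mM NH4Cl, 20 μg Chl/mL, 1 min light). DCBQ/DBMIB were replaced by 200 μM SiMo plus 10 μM DCMU. Rates are in μequiv e-/h mg Chl, relative to control, three replicates.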

[8] = molecular target: Photosystem II protein D1 (Spinacia oleracea) (UniProt P69560); assay: Inhibition of uncoupled photosystem II electron transport and partial reactions in Spinacia oleracea (spinach) leaves assessed as electron transport rate from water to SiMo at 50 uM measured per mg of chlorophyll relative to untreated control; set-up: scale not given: the % may be the effect or the level left; how it was run: as §3
[9] = molecular target: Photosystem II protein D1 (Spinacia oleracea) (UniProt P69560); assay: Inhibition of uncoupled photosystem II electron transport and partial reactions in Spinacia oleracea (spinach) leaves assessed as electron transport rate from water to SiMo at 200 uM measured per mg of chlorophyll relative to untreated control; set-up: scale not given: the % may be the effect or the level left; how it was run: as §3
[10] = tested on: Physalis ixocarpa; assay: Inhibition of photosynthetic efficiency in Physalis ixocarpa intact leaves assessed as reduction in PI(abs) level at 200 uM measured 48 hr post compound application; type: functional
How it was run: (§4)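 P. ixocarpa plants sprayed 15 days after emergence (greenhouse, 25-30 °C; 20 mM DMSO stock diluted into 0.05% Tween-20; vehicle-sprayed controls). Leaves dark-adapted 15 min, then excited with 650 nm red LED light at 3000 μmol photons m-2 s-1. Chl a OJIP transients recorded with a Handy PEA at room temperature. PI(abs) is normalized to control; K-, J- and I-bands come from variable fluorescence difference curves; five replicates.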

[11] = molecular target: Photosystem II protein D1 (Spinacia oleracea) (UniProt P69560); assay: Inhibition of uncoupled photosystem II electron transport and partial reactions in Spinacia oleracea (spinach) leaves assessed as electron transport rate from water to SiMo at 300 uM measured per mg of chlorophyll relative to untreated control; set-up: scale not given: the % may be the effect or the level left; how it was run: as §3
[12] = tested on: Physalis ixocarpa; assay: Inhibition of photosynthetic efficiency in Physalis ixocarpa intact leaves assessed as effect on OJIP transients at 100 uM measured 24 hr post compound application; type: functional, organism-based; how it was run: as §4
[13] = tested on: Spinacia oleracea; assay: Effect on photosynthesis efficiency in Spinacia oleracea (spinach) leaves freshly lysed chloroplasts assessed as change in chlorophyll a fluorescence at 150 to 450 uM; type: functional
How it was run: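 Freshly lysed spinach thylakoids (20 μg Chl) were placed on filter paper with a dot-blot apparatus and dipped in 3 mL basal electron transport medium without MV, containing compound. After 5 min dark adaptation, fluorescence was excited with 3000 μmol m-2 s-1 650 nm LED light (2 s pulse) at room temperature. Wt = (Ft−F0)/(FJ−F0), difference from control used for K-band; five replicates.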

[14] = molecular target: Photosystem II protein D1 (Spinacia oleracea) (UniProt P69560); assay: Inhibition of uncoupled photosystem II electron transport and partial reactions in Spinacia oleracea (spinach) leaves assessed as electron transport rate from water to DCBQ at 200 uM measured per mg of chlorophyll relative to untreated control; set-up: scale not given: the % may be the effect or the level left; how it was run: as §2
[15] = molecular target: Photosystem II protein D1 (Spinacia oleracea) (UniProt P69560); assay: Inhibition of uncoupled photosystem II electron transport and partial reactions in Spinacia oleracea (spinach) leaves assessed as electron transport rate from water to DCPIP at 50 uM measured per mg of chlorophyll relative to untreated control; set-up: scale not given: the % may be the effect or the level left
[16] = tested on: Spinacia oleracea; assay: Increase in Magnesium-transporting ATPase activity in Spinacia oleracea (spinach) leaves chloroplasts thylakoids at 100 uM
How it was run: (§5)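 Spinach chloroplasts were isolated in 350 mM sorbitol, 5 mM ascorbate, 20 mM MES pH 6.5, centrifuged at 3000g for 60 s, washed, and resuspended in 35 mM HEPES pH 7.6. Light-triggered Mg2+-ATPase activity of thylakoid membranes was measured as released inorganic phosphate. Ammonium chloride served as positive control.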

[17] = tested on: Spinacia oleracea; assay: Inhibition of uncoupled electron transport from water to MV in Spinacia oleracea (spinach) leaves chloroplasts up to 300 uM using Clark type electrode system based method; type: functional, organism-based
How it was run: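 Water-to-MV electron transport measured with a Clark electrode in the basal medium (20 μg Chl/mL, 50 μM MV, 15 mM tricine-KOH pH 8.0, 1 min illumination), with 6 mM NH4Cl added as uncoupler.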

[18] = tested on: Lolium perenne; assay: Effect on biomass production in Lolium perenne (perennial ryegrass) assessed as plant dry weight at 100 uM measured 14 days post compound application relative to untreated control; type: functional
How it was run: (§6)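 Greenhouse-grown plants (pots, watered daily, 25 to 30 °C) of similar size, sprayed at 15 (P. ixocarpa) or 18 (L. perenne) days after emergence. Compound taken from a 20 mM DMSO stock into aqueous 0.05% w/v Tween-20; controls were sprayed with water containing the same DMSO and Tween-20. Plants harvested at ground level, oven-dried at 65 °C to constant weight, then weighed.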

[19] = tested on: Physalis ixocarpa; assay: Inhibition of photosynthetic efficiency in Physalis ixocarpa intact leaves assessed as reduction in PI(abs) level at 100 uM measured 72 hr post compound application; type: functional; how it was run: as §4
[20] = tested on: Lolium perenne; assay: Effect on biomass production in Lolium perenne (perennial ryegrass) assessed as plant dry weight at 200 uM measured 14 days post compound application relative to untreated control; type: functional; how it was run: as §6
[21] = molecular target: Photosystem II protein D1 (Spinacia oleracea) (UniProt P69560); assay: Inhibition of uncoupled photosystem II electron transport and partial reactions in Spinacia oleracea (spinach) leaves assessed as electron transport rate from water to DCBQ at 50 uM measured per mg of chlorophyll relative to untreated control; set-up: scale not given: the % may be the effect or the level left; how it was run: as §2
[22] = molecular target: Photosystem II protein D1 (Spinacia oleracea) (UniProt P69560); assay: Inhibition of uncoupled photosystem II electron transport and partial reactions in Spinacia oleracea (spinach) leaves assessed as electron transport rate from water to DCPIP at 300 uM measured per mg of chlorophyll relative to untreated control; set-up: scale not given: the % may be the effect or the level left
[23] = tested on: Spinacia oleracea; assay: Increase in Magnesium-transporting ATPase activity in Spinacia oleracea (spinach) leaves chloroplasts thylakoids at 200 uM; how it was run: as §5
[24] = tested on: Lolium perenne; assay: Inhibition of photosynthetic efficiency in Lolium perenne (perennial ryegrass) at 100 uM measured 72 hr post compound application; type: functional; how it was run: as §1
[25] = tested on: Physalis ixocarpa; assay: Inhibition of photosynthetic efficiency in Physalis ixocarpa intact leaves assessed as reduction in PI(abs) level at 100 uM measured 48 hr post compound application; type: functional; how it was run: as §4
[26] = tested on: Physalis ixocarpa; assay: Effect on biomass production in Physalis ixocarpa assessed as plant dry weight at 200 uM measured 14 days post compound application relative to untreated control; type: functional; how it was run: as §6
[27] = molecular target: Photosystem II protein D1 (Spinacia oleracea) (UniProt P69560); assay: Inhibition of uncoupled photosystem II electron transport and partial reactions in Spinacia oleracea (spinach) leaves assessed as electron transport rate from water to DCBQ at 300 uM measured per mg of chlorophyll relative to untreated control; set-up: scale not given: the % may be the effect or the level left; how it was run: as §2
[28] = tested on: Lolium perenne; assay: Inhibition of photosynthetic efficiency in Lolium perenne (perennial ryegrass) at 200 uM measured 24 to 72 hr post compound application; type: functional; how it was run: as §1
[29] = tested on: Spinacia oleracea; assay: Increase in Magnesium-transporting ATPase activity in Spinacia oleracea (spinach) leaves chloroplasts thylakoids at 300 uM; how it was run: as §5
[30] = tested on: Physalis ixocarpa; assay: Effect on photosynthetic efficiency in Physalis ixocarpa intact leaves assessed as increase in PI(abs) level at 100 uM measured 72 hr post compound application; type: functional; details: in the assay text read “at 200 uM” for “at 100 uM”; how it was run: as §4
[31] = tested on: Lolium perenne; assay: Inhibition of photosynthetic efficiency in Lolium perenne (perennial ryegrass) at 100 uM measured 48 hr post compound application; type: functional, organism-based; how it was run: as §1
[32] = molecular target: Photosystem II protein D1 (Spinacia oleracea) (UniProt P69560); assay: Inhibition of uncoupled photosystem II electron transport and partial reactions in Spinacia oleracea (spinach) leaves assessed as electron transport rate from water to DCPIP at 100 uM measured per mg of chlorophyll relative to untreated control; set-up: scale not given: the % may be the effect or the level left
[33] = tested on: Physalis ixocarpa; assay: Effect on biomass production in Physalis ixocarpa assessed as plant dry weight at 100 uM measured 14 days post compound application relative to untreated control; type: functional; how it was run: as §6
[34] = tested on: Physalis ixocarpa; assay: Inhibition of photosynthetic efficiency in Physalis ixocarpa intact leaves assessed as loss of K-bands at 200 uM measured 72 hr post compound application; type: functional, organism-based; how it was run: as §4

## C[C@H]1C(=O)CC[C@@H]2[C@]1(C)CC[C@H]1[C@@]2(C)CC[C@@]2(C)[C@@H]3CC(C)(C)CC[C@]3(CO)CC[C@]12C [CANOPHYLLOL]
[1]
  inhibition at 100 µM: 50%
[2]
  Activity: 68%
[3]
  Activity: 95%
[4]
  inhibition: Active
[5]
  inhibition: Active
[6]
  IC50: 124 µM
[7]
  Activity: 20%
[8]
  Activity: 60%
[9]
  Activity: 10%
[10]
  inhibition at 200 µM: 10%
[11]
  Activity: 0%
[12]
  inhibition: inactive
[13]
  Activity: Active
[14]
  Activity: 50%
[15]
  Activity: 105%
[16]
  Activity: 110%
[17]
  inhibition: Active
[18]
  Activity: 117.1%
[19]
  inhibition at 100 µM: 25%
[20]
  Activity: 140.3%
[21]
  Activity: 89%
[22]
  Activity: 100%
[23]
  Activity: 116%
[24]
  inhibition at 100 µM: 15%
[25]
  inhibition at 100 µM: 10%
[26]
  Activity: 99%
[27]
  Activity: 44%
[28]
  inhibition: inactive
[29]
  Activity: 126%
[30]
  Activity: 10%
[31]
  inhibition: inactive
[32]
  Activity: 108%
[33]
  Activity: 81.5%
[34]
  inhibition: Active
